SENP8 block-1 – inhibitors of human SENP8 protease. purified SENP8, Z-RLRGG-aminoluciferin cleavage, luminescence. inhibition, % at 10 µM. hit rate 1.2% among 330,000. AID 2540; in the data active means inhibition above about 50%
Target sequence (Q96LD8 whole entry, looked up): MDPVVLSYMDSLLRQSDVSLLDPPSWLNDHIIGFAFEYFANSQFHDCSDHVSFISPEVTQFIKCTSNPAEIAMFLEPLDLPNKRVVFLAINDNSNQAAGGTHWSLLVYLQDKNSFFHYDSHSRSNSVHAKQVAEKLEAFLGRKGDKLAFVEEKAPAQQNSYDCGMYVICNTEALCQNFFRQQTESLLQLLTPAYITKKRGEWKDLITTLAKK
HSP90 inh – inhibitors of HSP90 luciferase refolding in rabbit reticulocyte lysate; luciferase refolding luminescence, 3 h; inhibition, % at 5.6 µM; hit rate 0.91% among 290,000; AID 1789;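 active means inhibition above the screen-wide mean plus 3 SD, computed separately per campaign, cut at about 16% in these data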;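 further: 0% = DMSO wells and 100% = 60 µM geldanamycin wells; inhibitors lower the luminescence because luciferase stays unfolded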
SENP6 block – blocks the human protease SENP6; AID 2599; hit rate 1.8% among 330,000; inhibition, % at 10 µM; Q9GZR1; Recombinant SENP6 catalytic domain, aminoluciferin luminescence;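 active means inhibition above about 50% at the single tested dose, limit read from the data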;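 further: plate controls were DMSO wells with enzyme for no effect and DMSO wells lacking enzyme for full effect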
SENP7 inh – blocks the human protease SENP7; recombinant SENP7, Z-RLRGG-aminoluciferin luminescence, 40 min; Q9BQF6; hit rate 1.5% among 330,000; inhibition, % at 5 µM; AID 434973;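 active means inhibition above about 50% at the single test dose, limit read from the data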;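 further: plate controls were DMSO with enzyme for no effect and no enzyme buffer wells for full effect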
SENP8 block-2 – SENP8 (human) protease inhibition. Q96LD8. recombinant SENP8, Nedd8 substrate fluorescence. inhibition, % at 20 µM. hit rate 0.64% among 360,000. AID 602440; in the data active means inhibition mostly above about 40%, no sharp cut-off; inactive means mostly below about 27%
SENP1 FRET inh – inhibitors of human SENP1 SUMO protease catalytic domain. Q9P0U3. recombinant SENP1 catalytic domain, CyPet-SUMO1-YPet FRET cleavage. inhibition, % at 10 µM. hit rate 0.21% among 360,000. AID 624204;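 active means inhibition at least 30% at 10 µM, raw YFP signal under a set limit, fluorescence ratio 0.5 to 1.5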;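 further: 0% = enzyme with DMSO and 100% = no enzyme wells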
Target sequence (Q9P0U3 419-644 limits assumed): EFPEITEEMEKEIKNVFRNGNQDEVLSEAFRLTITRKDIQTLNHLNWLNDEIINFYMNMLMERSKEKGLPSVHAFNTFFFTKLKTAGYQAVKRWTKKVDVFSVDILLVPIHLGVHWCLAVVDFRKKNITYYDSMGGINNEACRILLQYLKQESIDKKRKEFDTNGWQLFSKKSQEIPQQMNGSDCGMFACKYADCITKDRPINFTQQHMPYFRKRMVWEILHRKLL
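Material – human SENP1 catalytic domain · Input – SENP1 enzyme, 20 pM final · Compound dosing – single concentration of 10 µM compound, 0.5% DMSO final · Timing – enzyme reaction for 50 min at room temperature, dark · Measured by – FRET fluorescence in CFP and YFP emission channels · Control set – no-enzyme wells low, DMSO-plus-enzyme wells high control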
SENP8 conf – human SENP8 inhibition, confirmed; shares compounds with SENP7 inh; Recombinant SENP8, Z-RLRGG-aminoluciferin luminescence, 60 min; inhibition, % at 12.5 µM; hit rate 40% among 6,200; AID 488912;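 active means mean inhibition across replicates above about 50%, limit read from the data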
SENP6 confirm – confirmation of human SENP6 protease inhibitors. recombinant SENP6, Z-RLRGG-aminoluciferin luminescence. hit rate 58% among 6,200. shares compounds with SENP7 inh. inhibition, % at 12.5 µM
SENP7 confirm – human SENP7 inhibition, confirmed; shares compounds with SENP7 inh; recombinant SENP7, Z-RLRGG-aminoluciferin luminescence, 40 min; inhibition, % at 12.5 µM; hit rate 69% among 6,200; AID 488917
Casp3 select – caspase-3 inhibition (SENP selectivity assay); AID 488918; shares compounds with SENP7 inh; purified caspase-3, Z-DEVD-aminoluciferin luminescence, 60 min; inhibition, % at 12.5 µM; hit rate 60% among 6,200;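 active means mean inhibition above about 50%, limit read from the data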;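 further: plate controls were enzyme with DMSO for no effect and wells without caspase-3 for full effect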
Luc interf – interferes with luciferase luminescence in SENP counter-screen. hit rate 39% among 6,200. inhibition, % at 12.5 µM. Pre-incubated SENP8/Z-RLRGG-aminoluciferin, luciferase luminescence interference. shares compounds with SENP7 inh. AID 488919;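 active means mean inhibition above about 50% when retested at one dose, limit read from the data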;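 further: plate controls were DMSO wells with completed reaction for no effect and substrate without enzyme for full effect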
Active calls of the source: *; i = inactive; . = no result given. Sampled rows, rich in hits. Any-hit rate of the full collection: about 2.9%.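 How the source made its calls, unless noted: active means mean inhibition above about 50% in the one-dose retest (limit read from the data); inactive means the rest.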

SMILES | SENP8 block-1 | HSP90 inh | SENP6 block | SENP7 inh | SENP8 block-2 | SENP1 FRET inh | SENP8 conf | SENP6 confirm | SENP7 confirm | Casp3 select | Luc interf
Cc1ccc(N/C=C/C(=O)c2cccs2)cc1C | 85* | 1 | 88* | 83* | -143 | -24 | 91* | 92* | 100* | 84* | 85*
COc1ccc(-c2csc(NC(=S)NC(=O)c3ccco3)n2)cc1Br | 2 | 1 | -16 | 1 | 24 | 1 | . | . | . | . | .
O=C(/C=C/Nc1cccc([N+](=O)[O-])c1)c1cccs1 | 35 | -1 | 70* | 62* | 12 | 3 | 4 | 53* | 88* | 58* | 57*
O=S(=O)(Nc1ccc(-c2nc3cccnc3s2)cc1)c1cccs1 | 22 | 5 | 65* | 29 | -393 | -31 | 21 | 14 | 19 | 31 | 6
COc1ccc(-c2cc(-c3nc4ccccn4c3NCc3ccccc3)ccc2OC)cc1 | -6 | . | -7 | 5 | i | -81 | . | . | . | . | .
Cc1nc(-c2cc(-c3ccc(Cl)cc3)no2)cs1 | 68* | 0 | 76* | 92* | 17 | -1 | 23 | 30 | 16 | 24 | 1
O=Nc1c2nc3ccccc3n(O)c-2c2ccccc12 | 30 | 0 | 50* | 28 | -53 | 8 | 12 | 15 | 37 | 53* | 13
CNC[C@@H]1Oc2cc(Br)ccc2S(=O)(=O)N([C@H](C)CO)C[C@@H]1C | . | . | . | . | 20 | 0 | . | . | . | . | .
CC(=O)c1ccc(OC2(C)CCN(Cc3csc4ccccc34)C2)cc1 (centres undefined) | . | . | . | . | 13 | 1 | . | . | . | . | .
O=C1C(C=Nc2ccccc2O)=C(O)c2ccccc21 | 95* | 17* | 96* | 5 | 45* | 3 | 88* | 95* | 100* | 95* | 96*
CCOc1ccccc1NC(=O)Nc1ccc2c(c1)CCC2 | 47 | -4 | 69* | 53* | 11 | 2 | 53* | 68* | 87* | 36 | 48
COc1cccc(NC(=O)c2ccc3c(c2)N(C)CCS3)c1 | 94* | -1 | 91* | 96* | -466 | -20 | 95* | 96* | 100* | 94* | 96*
Cn1c(=O)c2[nH]c(-c3ccccc3)nc2n(C)c1=O | . | -2 | . | . | . | . | . | . | . | . | .
Cc1cccc(C)c1Nc1nc2ccccc2o1 | 4 | -2 | -10 | -7 | 20 | 1 | . | . | . | . | .
Cc1occc1C(=O)NNC(=O)CN1C(=O)NC2(CCCCC2)C1=O | 3 | . | -13 | -7 | 2 | 3 | . | . | . | . | .
O=C1NC(c2cc(Cl)cc([N+](=O)[O-])c2O)Nc2ccccc21 (centres undefined) | 69* | -1 | 87* | 17 | 18 | -19 | 9 | 25 | 15 | 27 | 33
Cc1ccc(-c2csc(N3C(=N)SCC3=O)n2)cc1 | 51* | 2 | 0 | 71* | . | . | 2 | 13 | 10 | 16 | 8
CCN(CC(=O)Nc1c(F)cccc1F)C(=O)CSC(=S)N1CCCC1 | 4 | . | -11 | 4 | -17 | -18 | . | . | . | . | .
Cc1ccc(SCc2cn3c(C)csc3n2)cc1 | 75* | 12 | 84* | 85* | 9 | 0 | 80* | 80* | 96* | 86* | 86*
COCC(C)NC(=O)c1cc2cccc([N+](=O)[O-])c2[nH]1 (centres undefined) | -17 | -2 | -6 | -8 | 12 | 0 | . | . | . | . | .
O=C(c1ccc([N+](=O)[O-])cc1)N1CCC(n2nnc3cc(F)ccc32)CC1 | -3 | 3 | -7 | 0 | 4 | -1 | . | . | . | . | .
O=C(Nc1ccc2c(c1)OCCO2)C1CCN(S(=O)(=O)Cc2ccccc2)CC1 | -18 | -4 | -38 | -10 | 28 | 2 | . | . | . | . | .

Assay outcomes (PubChem BioAssay)
